Source: PubChem BioAssay
Calls of active or inactive are those of the source.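 Rule for the calls, unless noted: active = current rise at least 3 SD above the untreated control mean in each of two repeat wells; inactive = the rest.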

Tests used:
[1] = biological target: Potassium voltage-gated channel subfamily KQT member 1 (Homo sapiens) (UniProt P51787); test: KCNQ1 channel current potentiators, confirmation, orthogonal assay for KCNQ1 potentiator project, IonWorks patch clamp, KCNQ1-CHO cells (AID 493184); conditions: automated patch clamp current, at 10 µM
Chain of Potassium voltage-gated channel subfamily KQT member 1 (Homo sapiens) (P51787 whole entry, looked up): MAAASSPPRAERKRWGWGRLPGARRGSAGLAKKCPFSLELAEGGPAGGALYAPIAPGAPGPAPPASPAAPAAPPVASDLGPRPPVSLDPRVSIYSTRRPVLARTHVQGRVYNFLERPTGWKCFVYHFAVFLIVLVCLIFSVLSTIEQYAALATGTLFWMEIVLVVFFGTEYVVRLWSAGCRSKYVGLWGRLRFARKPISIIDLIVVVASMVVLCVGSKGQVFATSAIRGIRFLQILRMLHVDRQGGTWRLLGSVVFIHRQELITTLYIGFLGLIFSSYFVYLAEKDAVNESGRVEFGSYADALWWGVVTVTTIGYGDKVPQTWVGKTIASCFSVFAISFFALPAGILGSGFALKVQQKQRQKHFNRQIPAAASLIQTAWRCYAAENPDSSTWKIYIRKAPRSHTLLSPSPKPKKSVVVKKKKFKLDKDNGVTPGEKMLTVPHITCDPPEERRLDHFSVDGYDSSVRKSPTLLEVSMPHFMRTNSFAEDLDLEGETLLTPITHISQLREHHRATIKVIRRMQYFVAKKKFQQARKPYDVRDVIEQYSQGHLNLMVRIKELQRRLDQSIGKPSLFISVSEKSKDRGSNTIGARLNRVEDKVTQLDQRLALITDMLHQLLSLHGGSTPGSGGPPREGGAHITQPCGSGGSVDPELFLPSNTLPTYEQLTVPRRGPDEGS
Summary of the method: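 Read-out: Percent current increase versus pre-compound level | Assay system: CHO cells carrying KCNQ1 | Measured by: Automated perforated-patch electrophysiology | Medium: External bath solution at pH 7.4 | Dosing: One dose, 10 µM final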

[2] = biological target: Potassium voltage-gated channel subfamily E member 1 (Homo sapiens) + Potassium voltage-gated channel subfamily KQT member 1 (Homo sapiens) (UniProt P15382+P51787); test: KCNQ1/KCNE1 complex potentiators, confirmation, selectivity assay for KCNQ1 potentiator project, thallium flux, CHO-K1 KCNQ1/E1 cells (AID 493186;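 active = mean duplicate activation above the buffer control mean plus 5 SD of those controls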); conditions: FluxOR thallium flux, at 10 µM
Chain of Potassium voltage-gated channel subfamily E member 1 (Homo sapiens) + Potassium voltage-gated channel subfamily KQT member 1 (Homo sapiens) (P51787 whole entry, looked up): as the sequence (P51787 whole entry, looked up) above
Summary of the method: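 Test system: CHO-K1 cells with KCNQ1/E1; dosing: one test concentration; signal: FluxOR Tl+ flux fluorescence, kinetic read; incubation: 90-min dye loading then 20-min compound exposure, both at room temperature; read-out basis: percent of R-L3 effect over buffer; replication: duplicate wells per compound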

Row | Compound | outcome [1] | outcome [2]
1 | O=C(O)c1ccc(Cl)cc1Nc1nc2cc(Cl)ccc2o1 | inactive | 
2 | Oc1c(Br)cc(Br)cc1C=Nc1ccc2[nH]ncc2c1 | inactive | 
3 | CCCc1nc2oc3c(NCCN(C)C)ncnc3c2c2c1CCCC2 | inactive | inactive
4 | O=Cc1cc(N=Nc2ccccc2Cl)ccc1O | inactive | 
5 | Cc1ccc(/C=C/C(=O)c2ccc(O)cc2)cc1 | inactive | 
6 | CC1=NN(c2ccccc2)C(=O)/C1=C/c1c(O)n(-c2ccc(F)c(Cl)c2)[nH]c1=O | inactive | 
7 | Cc1cccc(/C=N/NC(=O)c2cc(Br)ccc2O)n1 | inactive | 
